Values joined by “and” are separate entries in the source; they are usually repeats but may differ in a detail not shown here. Equal values may be shown once. “Also recorded” adds a separate entry of the source.
How the values were obtained:
Y304F-CFTR = Y304F-CFTR (Homo sapiens, UniProt P13569, Y304F); test: Inside-out patch-clamp of CFTR currents in transfected CHO cells; format: cell-based
In short: (§1)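 CFTR construct and GFP plasmid cotransfected into CHO cells, held at 27°C for 2–6 d. Inside-out patches at room temperature, −30 mV, NMDG-Cl solutions at pH 7.4. Channels preactivated with 25 IU PKA plus 2 mM MgATP, then test compound (max 40 µM) applied in 2 mM ATP. ATP-subtracted steady-state currents normalized to the 3 µM response in the same patch. Hill fit with base 0 and maximum 1; EC50 ± SD of fit; 3–7 patches per point.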

F931A-CFTR = F931A-CFTR (Homo sapiens, UniProt P13569, F931A); test: as above; format: cell-based
In short: as §1

K190A-CFTR = K190A-CFTR (Homo sapiens, UniProt P13569, K190A); test: as above; format: cell-based
In short: as §1

S1141K/G551D-CFTR = S1141K/G551D-CFTR (Homo sapiens, UniProt P13569, G551D/S1141K); test: as above; format: cell-based
In short: as §1

T360A-CFTR = T360A-CFTR (Homo sapiens, UniProt P13569, T360A); test: as above; format: cell-based
In short: as §1

Y304A-CFTR = Y304A-CFTR (Homo sapiens, UniProt P13569, Y304A); test: Inside-out patch-clamp of CFTR currents in transfected CHO cells; format: cell-based
In short: (§2)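 Relaxation assay: PKA-preactivated channels in 2 mM ATP at −30 mV exposed to test compound through a fast three-barrel perfusion system (dead time ∼30 ms). Current decay after sudden removal of 3 µM compound fitted with a single exponential to give relaxation time constant τ.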

S182A-CFTR = S182A-CFTR (Homo sapiens, UniProt P13569, S182A); test: Inside-out patch-clamp of CFTR currents in transfected CHO cells; format: cell-based
In short: as §1

N1138F/G551D-CFTR = N1138F/G551D-CFTR (Homo sapiens, UniProt P13569, G551D/N1138F); test: as above; format: cell-based
In short: as §1

Q237A-CFTR = Q237A-CFTR (Homo sapiens, UniProt P13569, Q237A); test: as above; format: cell-based
In short: as §1

S1141T/G551D-CFTR = S1141T/G551D-CFTR (Homo sapiens, UniProt P13569, G551D/S1141T); test: as above; format: cell-based
In short: as §1

WT-mCFTR = WT-mCFTR (Mus musculus, UniProt P26361); test: Inside-out patch-clamp of CFTR currents in transfected CHO cells; format: cell-based; settings: 2 mM ATP
In short: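 Mouse CFTR expressed in CHO cells; inside-out patches. Phosphorylated channels opened by 2 mM ATP before the potentiator was applied (one potentiator at 200 nM). 5 µM CFTRinh-172 added at the end of each recording for baseline.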

F304Y-mCFTR = F304Y-mCFTR (Mus musculus, UniProt P26361, F304Y); test: Inside-out patch-clamp of CFTR currents in transfected CHO cells; format: cell-based
In short: as §1

S1141R/G551D-CFTR = S1141R/G551D-CFTR (Homo sapiens, UniProt P13569, G551D/S1141R); test: as above; format: cell-based
In short: as §1

WT zCFTR (zWT) = WT zCFTR (zWT) (Danio rerio, UniProt Q1LX78); test: as above; format: cell-based, zebrafish; settings: EC50 for GLPG1837, dose–response
In short: as §1

D924N-CFTR = D924N-CFTR (Homo sapiens, UniProt P13569, D924N); test: as above; format: cell-based
In short: as §1

Y304T-CFTR = Y304T-CFTR (Homo sapiens, UniProt P13569, Y304T); test: Inside-out patch-clamp of CFTR currents in transfected CHO cells; format: cell-based
In short: as §2

D924E-CFTR = D924E-CFTR (Homo sapiens, UniProt P13569, D924E); test: Inside-out patch-clamp of CFTR currents in transfected CHO cells; format: cell-based
In short: as §1

S1149A-CFTR = S1149A-CFTR (Homo sapiens, UniProt P13569, S1149A); test: as above; format: cell-based
In short: as §1

F229A-CFTR = F229A-CFTR (Homo sapiens, UniProt P13569, F229A); test: as above; format: cell-based
In short: as §1

D993A-CFTR = D993A-CFTR (Homo sapiens, UniProt P13569, D993A); test: as above; format: cell-based
In short: as §1

G551D-CFTR = G551D-CFTR (Homo sapiens, UniProt P13569, G551D); settings: ref Yeh et al., 2017, cited from earlier work
N1138Y/G551D-CFTR = N1138Y/G551D-CFTR (Homo sapiens, UniProt P13569, G551D/N1138Y); test: Inside-out patch-clamp of CFTR currents in transfected CHO cells; format: cell-based
In short: as §1

F312A-CFTR = F312A-CFTR (Homo sapiens, UniProt P13569, F312A); test: Inside-out patch-clamp of CFTR currents in transfected CHO cells; format: cell-based; settings: for ΔΔG: vs WT
[1] = CHO, read-out: Efficacy (% increase) of currents by GLPG1837

Chain of K190A-CFTR (P13569 whole entry K190A): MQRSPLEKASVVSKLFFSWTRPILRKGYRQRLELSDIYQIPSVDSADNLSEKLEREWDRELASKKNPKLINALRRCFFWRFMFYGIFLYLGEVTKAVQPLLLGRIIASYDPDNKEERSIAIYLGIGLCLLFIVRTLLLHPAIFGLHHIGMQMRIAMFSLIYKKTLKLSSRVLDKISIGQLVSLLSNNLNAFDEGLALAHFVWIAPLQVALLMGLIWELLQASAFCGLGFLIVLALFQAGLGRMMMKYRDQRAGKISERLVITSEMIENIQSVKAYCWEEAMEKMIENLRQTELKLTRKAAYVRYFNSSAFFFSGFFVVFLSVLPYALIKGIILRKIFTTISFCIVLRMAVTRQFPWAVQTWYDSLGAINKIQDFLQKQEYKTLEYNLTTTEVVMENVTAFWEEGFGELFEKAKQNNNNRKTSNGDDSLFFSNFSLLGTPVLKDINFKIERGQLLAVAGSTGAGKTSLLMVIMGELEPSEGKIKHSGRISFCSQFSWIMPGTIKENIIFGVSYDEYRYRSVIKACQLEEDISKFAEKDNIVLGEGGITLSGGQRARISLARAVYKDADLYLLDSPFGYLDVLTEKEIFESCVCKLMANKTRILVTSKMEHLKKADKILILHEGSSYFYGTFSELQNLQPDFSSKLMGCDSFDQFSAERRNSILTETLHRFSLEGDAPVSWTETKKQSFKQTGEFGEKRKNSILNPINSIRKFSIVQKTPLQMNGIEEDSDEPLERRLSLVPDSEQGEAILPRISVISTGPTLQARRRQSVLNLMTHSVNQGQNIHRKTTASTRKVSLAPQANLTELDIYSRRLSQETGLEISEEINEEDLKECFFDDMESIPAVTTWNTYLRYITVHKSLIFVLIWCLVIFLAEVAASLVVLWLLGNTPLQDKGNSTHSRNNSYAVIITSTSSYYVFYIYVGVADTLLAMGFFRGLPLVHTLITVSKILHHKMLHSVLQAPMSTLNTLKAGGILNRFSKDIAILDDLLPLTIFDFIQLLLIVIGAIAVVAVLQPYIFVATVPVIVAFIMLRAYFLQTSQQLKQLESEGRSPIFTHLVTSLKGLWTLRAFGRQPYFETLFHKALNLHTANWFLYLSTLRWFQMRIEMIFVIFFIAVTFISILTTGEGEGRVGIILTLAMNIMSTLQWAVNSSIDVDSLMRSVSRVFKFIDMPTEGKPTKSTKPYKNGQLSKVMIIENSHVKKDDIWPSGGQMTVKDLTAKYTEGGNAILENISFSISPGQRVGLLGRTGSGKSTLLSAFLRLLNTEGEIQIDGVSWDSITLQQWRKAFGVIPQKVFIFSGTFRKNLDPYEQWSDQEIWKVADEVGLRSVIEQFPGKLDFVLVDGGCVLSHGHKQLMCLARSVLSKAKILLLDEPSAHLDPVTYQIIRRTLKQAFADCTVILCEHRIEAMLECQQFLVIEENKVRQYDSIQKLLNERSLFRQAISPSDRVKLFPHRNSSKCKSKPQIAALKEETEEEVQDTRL
Chain of S182A-CFTR (P13569 whole entry S182A): as the sequence (P13569 whole entry K190A) above, with S182A, A190K counted along it
Chain of F304Y-mCFTR (P26361 whole entry F304Y): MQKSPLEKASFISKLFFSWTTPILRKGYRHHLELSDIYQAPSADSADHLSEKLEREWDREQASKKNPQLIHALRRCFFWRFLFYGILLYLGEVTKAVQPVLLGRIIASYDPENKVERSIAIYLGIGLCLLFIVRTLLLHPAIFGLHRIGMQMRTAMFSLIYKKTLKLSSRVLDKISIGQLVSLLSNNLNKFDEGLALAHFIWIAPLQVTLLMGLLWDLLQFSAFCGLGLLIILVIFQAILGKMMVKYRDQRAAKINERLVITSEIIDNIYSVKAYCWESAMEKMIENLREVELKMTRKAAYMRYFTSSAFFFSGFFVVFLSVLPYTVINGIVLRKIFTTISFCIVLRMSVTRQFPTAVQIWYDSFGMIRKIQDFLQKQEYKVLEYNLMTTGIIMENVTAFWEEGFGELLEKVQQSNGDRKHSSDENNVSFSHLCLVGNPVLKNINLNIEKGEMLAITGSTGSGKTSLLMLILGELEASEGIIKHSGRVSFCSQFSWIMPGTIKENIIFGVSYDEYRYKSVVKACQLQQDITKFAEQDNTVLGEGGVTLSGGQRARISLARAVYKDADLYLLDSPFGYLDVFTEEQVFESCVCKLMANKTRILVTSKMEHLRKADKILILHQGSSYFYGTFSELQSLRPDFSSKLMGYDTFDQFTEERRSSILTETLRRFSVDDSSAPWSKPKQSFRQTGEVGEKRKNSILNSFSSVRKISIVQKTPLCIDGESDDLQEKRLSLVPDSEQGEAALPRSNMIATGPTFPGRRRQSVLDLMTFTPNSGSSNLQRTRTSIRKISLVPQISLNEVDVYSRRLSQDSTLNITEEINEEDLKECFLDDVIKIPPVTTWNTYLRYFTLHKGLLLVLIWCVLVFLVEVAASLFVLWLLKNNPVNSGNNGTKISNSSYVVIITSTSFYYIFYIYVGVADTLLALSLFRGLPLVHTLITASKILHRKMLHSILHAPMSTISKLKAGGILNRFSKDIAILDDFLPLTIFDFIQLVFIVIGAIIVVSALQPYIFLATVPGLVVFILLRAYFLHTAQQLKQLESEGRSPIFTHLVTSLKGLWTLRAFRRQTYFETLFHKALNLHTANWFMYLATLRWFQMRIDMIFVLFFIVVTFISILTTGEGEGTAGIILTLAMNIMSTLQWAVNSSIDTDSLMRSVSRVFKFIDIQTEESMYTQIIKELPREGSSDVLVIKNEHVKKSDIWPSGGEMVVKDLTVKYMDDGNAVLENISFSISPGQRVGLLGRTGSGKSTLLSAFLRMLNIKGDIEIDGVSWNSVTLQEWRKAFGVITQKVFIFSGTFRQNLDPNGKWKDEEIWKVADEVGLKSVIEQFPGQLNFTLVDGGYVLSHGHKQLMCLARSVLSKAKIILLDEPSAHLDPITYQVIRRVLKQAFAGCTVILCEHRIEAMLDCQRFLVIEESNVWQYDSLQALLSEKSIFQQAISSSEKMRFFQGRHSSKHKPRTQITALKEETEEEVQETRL
Chain of Y304F-CFTR (P13569 whole entry Y304F): as the sequence (P13569 whole entry K190A) above, with A190K, Y304F counted along it
Chain of Y304A-CFTR (P13569 whole entry Y304A, the tested form may be a part): as the sequence (P13569 whole entry K190A) above, with A190K, Y304A counted along it
Chain of D993A-CFTR (P13569 whole entry D993A): as the sequence (P13569 whole entry K190A) above, with A190K, D993A counted along it
Chain of F229A-CFTR (P13569 whole entry F229A): as the sequence (P13569 whole entry K190A) above, with A190K, F229A counted along it
Chain of T360A-CFTR (P13569 whole entry T360A): as the sequence (P13569 whole entry K190A) above, with A190K, T360A counted along it
Chain of N1138F/G551D-CFTR (P13569 whole entry G551D/N1138F): as the sequence (P13569 whole entry K190A) above, with A190K, G551D, N1138F counted along it
Chain of F312A-CFTR (P13569 whole entry F312A): as the sequence (P13569 whole entry K190A) above, with A190K, F312A counted along it
Chain of D924N-CFTR (P13569 whole entry D924N): as the sequence (P13569 whole entry K190A) above, with A190K, D924N counted along it
Chain of Y304T-CFTR (P13569 whole entry Y304T): as the sequence (P13569 whole entry K190A) above, with A190K, Y304T counted along it
Chain of Q237A-CFTR (P13569 whole entry Q237A): as the sequence (P13569 whole entry K190A) above, with A190K, Q237A counted along it
Chain of D924E-CFTR (P13569 whole entry D924E): as the sequence (P13569 whole entry K190A) above, with A190K, D924E counted along it
Chain of S1149A-CFTR (P13569 whole entry S1149A): as the sequence (P13569 whole entry K190A) above, with A190K, S1149A counted along it
Chain of S1141K/G551D-CFTR (P13569 whole entry G551D/S1141K): as the sequence (P13569 whole entry K190A) above, with A190K, G551D, S1141K counted along it
Chain of F931A-CFTR (P13569 whole entry F931A): as the sequence (P13569 whole entry K190A) above, with A190K, F931A counted along it
Chain of S1141T/G551D-CFTR (P13569 whole entry G551D/S1141T): as the sequence (P13569 whole entry K190A) above, with A190K, G551D, S1141T counted along it
Chain of N1138Y/G551D-CFTR (P13569 whole entry G551D/N1138Y): as the sequence (P13569 whole entry K190A) above, with A190K, G551D, N1138Y counted along it
Chain of G551D-CFTR (P13569 whole entry G551D): as the sequence (P13569 whole entry K190A) above, with A190K, G551D counted along it
Chain of S1141R/G551D-CFTR (P13569 whole entry G551D/S1141R): as the sequence (P13569 whole entry K190A) above, with A190K, G551D, S1141R counted along it
Chain of WT-mCFTR (P26361 whole entry): as the sequence (P26361 whole entry F304Y) above, with Y304F counted along it

SMILES: CC1(C)Cc2c(sc(NC(=O)c3ccn[nH]3)c2C(N)=O)C(C)(C)O1 [GLPG1837, N-(3-carbamoyl-5,5,7,7-tetramethyl-5,7-dihydro-4H-thieno[2,3-c]pyran-2-yl)-lH-pyrazole-5-carboxamide]
- EC50 (Y304F-CFTR): 2280 ± 340 nM
- Emax (Y304F-CFTR; [1]): 82 ± 12%
- ΔΔG (Y304F-CFTR; GLPG1837, vs WT): -1.29 kcal/mol
- Relaxation time constant upon removal of GLPG1837 (Y304F-CFTR; mean, n = 5): 5.5 ± 1.3
- EC50 (F931A-CFTR): 1140 ± 260 nM
- Emax (F931A-CFTR; [1]): 83 ± 12%
- EC50 (K190A-CFTR): 80 ± 10 nM
- Emax (K190A-CFTR; [1]): 61 ± 12%
- ΔΔG (K190A-CFTR; GLPG1837, vs WT): 0.698 kcal/mol
- EC50 (S1141K/G551D-CFTR): 260 ± 20 nM
- ΔΔG (S1141K/G551D-CFTR; GLPG1837, vs G551D): 1.26 kcal/mol
- EC50 (T360A-CFTR): 120 ± 10 nM
- Emax (T360A-CFTR; [1]): 120 ± 38%
- ΔΔG (T360A-CFTR; GLPG1837, vs WT): 0.459 kcal/mol
- EC50 (Y304A-CFTR): > 3000 nM
- Emax (Y304A-CFTR; [1]): > 80%
- ΔΔG (Y304A-CFTR; GLPG1837, vs WT): <-1.45 kcal/mol
- Relaxation time constant upon removal of GLPG1837 (Y304A-CFTR; mean, n = 5): 3.6 ± 1.0 s and < 5 s
- EC50 (S182A-CFTR): 220 ± 40 nM
- Emax (S182A-CFTR; [1]): 138 ± 23%
- ΔΔG (S182A-CFTR; GLPG1837, vs WT): 0.098 kcal/mol
- EC50 (N1138F/G551D-CFTR): 160 ± 50 nM
- Emax (N1138F/G551D-CFTR; [1]): 666 ± 131%
- ΔΔG (N1138F/G551D-CFTR; GLPG1837, vs G551D): 1.55 kcal/mol
- EC50 (Q237A-CFTR): 920 ± 320 nM
- Emax (Q237A-CFTR; [1]): 615%
- ΔΔG (Q237A-CFTR; GLPG1837, vs WT): -0.748 kcal/mol
- EC50 (S1141T/G551D-CFTR): 1740 ± 310 nM
- ΔΔG (S1141T/G551D-CFTR; GLPG1837, vs G551D): 0.136 kcal/mol
- Potentiation of currents by GLPG1837 (WT-mCFTR): does not potentiate
- EC50 (F304Y-mCFTR): 680 ± 180 nM
- Potentiation of currents by GLPG1837 (F304Y-mCFTR): restores the potentiating effects; also recorded: Potentiation
- EC50 (S1141R/G551D-CFTR): 510 ± 130 nM
- ΔΔG (S1141R/G551D-CFTR; GLPG1837, vs G551D): 0.863 kcal/mol
- EC50 (WT zCFTR (zWT)): 3900 ± 1700 nM
- EC50 (D924N-CFTR): 2290 ± 780 nM
- ΔΔG (D924N-CFTR; GLPG1837, vs WT): -1.29 kcal/mol
- Efficacy (% increase) of currents by GLPG1837 (D924N-CFTR; maximal percent increase): 464 ± 73%
- EC50 (Y304T-CFTR): > 3000 nM
- Emax (Y304T-CFTR; [1]): > 101%
- ΔΔG (Y304T-CFTR; GLPG1837, vs WT): <-1.45 kcal/mol
- Relaxation time constant upon removal of GLPG1837 (Y304T-CFTR; mean, n = 5): 4.7 ± 0.8 s and < 5 s
- EC50 (D924E-CFTR): 710 ± 70 nM
- Emax (D924E-CFTR; [1]): 194 ± 8%
- ΔΔG (D924E-CFTR; GLPG1837, vs WT): -0.595 kcal/mol
- EC50 (S1149A-CFTR): 160 ± 30 nM
- Emax (S1149A-CFTR; [1]): 139 ± 36%
- ΔΔG (S1149A-CFTR; GLPG1837, vs WT): 0.287 kcal/mol
- EC50 (F229A-CFTR): 460 ± 70 nM
- Emax (F229A-CFTR; [1]): 135 ± 26%
- ΔΔG (F229A-CFTR; GLPG1837, vs WT): -0.337 kcal/mol
- EC50 (D993A-CFTR): 360 ± 40 nM
- Emax (D993A-CFTR; [1]): 283 ± 47%
- ΔΔG (D993A-CFTR; GLPG1837, vs WT): -0.194 kcal/mol
- Maximal fold increase of currents by GLPG1837 relative to WT-CFTR (G551D-CFTR; greater than WT-CFTR): 20 fold
- Apparent affinity for GLPG1837 relative to WT-CFTR (G551D-CFTR; lower than on WT-CFTR): 10 fold
- EC50 (N1138Y/G551D-CFTR): 400 ± 100 nM
- ΔΔG (N1138Y/G551D-CFTR; GLPG1837, vs G551D): 1.01 kcal/mol
- Emax (F312A-CFTR; CHO, read-out: Efficacy (% increase) of currents by GLPG1837, 30 µM ATP): 105 ± 12%
- EC50 (F312A-CFTR; EC50 for GLPG1837, 30 µM ATP (Po ∼0.35)): 1300 ± 260 nM
- EC50 (F312A-CFTR; EC50 for GLPG1837, 2 mM ATP): 400 ± 130 nM
- ΔΔG (F312A-CFTR; GLPG1837, 30 µM ATP): -0.954 kcal/mol
- ΔΔG (F312A-CFTR; GLPG1837, 2 mM ATP): -0.256 kcal/mol
